# High-throughput results from PubChem BioAssay.
# Most compounds without a hit are left out; they make up all but 1.2% or so of the library.
# MsrA inh = bovine MsrA inhibition. purified bovine MsrA, absorbance read-out. inhibition, % at 15.5 µM. 360,000 compounds, 0.75% hits; in the data active means inhibition above about 4.5%;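 further: 0% = vehicle wells with enzyme and 100% = reference inhibitor wells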
# proCasp7 act = counter-screen for procaspase-3 activators: activators of human procaspase-7; P55210; recombinant procaspase-7, Ac-DEVD-pNA absorbance 405 nm; D23A/D198A/D206A triple mutant, cannot self-cleave; scale: DMSO 0, 5 µM enzyme 100; activation, % at 8.5 µM; 330,000 compounds, 0.093% hits;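 active means percent activation above the screen-wide mean plus 3 SD, cut at about 25% in these data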
#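 Assay system: Uncleavable procaspase-7 mutant enzyme; Input: 2 µM procaspase-7 mutant as dispensed; Also added: DEVD-pNA substrate; Medium: Zinc-free HEPES pH 7.4 with 300 mM NaCl, 0.01% Triton X-100; Timing: 1 h compound preincubation, 2 h substrate cleavage, 25 °C; Measured by: Epi-absorbance of released pNA at 405 nm, two timepoints.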
# proCasp3 act = procaspase-3 (human) activation | P42574 | recombinant procaspase-3 D3A, Ac-DEVD-pNA absorbance 405 nm | activation, % at 8.5 µM | 330,000 compounds, 0.11% hits | AID 463141;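 active means activation above the mean of all tested compounds plus 3 SD, cut at about 21% in these data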;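 further: 0% = DMSO alone and 100% = DMSO wells spiked with extra 5 µM PC-3 D3A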
# Target sequence (P42574 whole entry D9A/D28A/D175A): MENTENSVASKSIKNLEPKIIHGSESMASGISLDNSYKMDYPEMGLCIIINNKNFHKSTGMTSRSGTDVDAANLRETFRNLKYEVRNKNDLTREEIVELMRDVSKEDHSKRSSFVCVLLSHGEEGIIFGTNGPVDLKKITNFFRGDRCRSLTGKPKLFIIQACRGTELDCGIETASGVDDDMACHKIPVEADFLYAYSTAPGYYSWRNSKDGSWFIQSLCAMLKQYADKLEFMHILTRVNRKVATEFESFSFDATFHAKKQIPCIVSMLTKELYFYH
#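 Technique: 405 nm absorbance of p-nitroaniline, reads at 0 and 120 min; Test system: Procaspase-3 D3A mutant; Incubation: 1 h enzyme-compound preincubation, then 2 h substrate reaction, 25 °C; Repeats: singlicate, each compound tested once; Benchmarks: low control DMSO wells, high control DMSO plus 5 µM PC-3 D3A.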
# MsrA act = bovine methionine sulfoxide reductase A activation. purified bovine MsrA, absorbance read-out. activation, % at 10.6 µM. 360,000 compounds, 0.3% hits. AID 602163; in the data active means activation above about 7.5%;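 further: 0% = vehicle and 100% = reference activator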
# PC3 D3A act = counter-screen for dual procaspase-3/7 activators: human procaspase-3 activation; shares compounds with proCasp7 act; recombinant PC-3 D3A, Ac-DEVD-pNA absorbance 405 nm; aspartates 9, 28, 175 changed to alanine; 100% = enzyme control; activation, % at 8.5 µM; AID 493114; 290 tested, under 10 active;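 active means mean percent activation across triplicates above a set limit taken from the earlier primary procaspase-3 screen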;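 further: 0% = DMSO wells and 100% = DMSO wells with 5 µM added PC-3 D3A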
# PC7 dual conf = procaspase-7 (human) activation, dual activator confirmation | shares compounds with proCasp7 act | recombinant procaspase-7, Ac-DEVD-pNA absorbance 405 nm; D23A/D198A/D206A mutant that cannot self-cleave | activation, % at 8.5 µM | 290 tested, under 10 active | AID 493115;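 active means mean activation above a set limit carried over from the earlier primary screen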;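 further: 0% = DMSO only and 100% = DMSO with added 5 µM PC-7 enzyme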
# * hit, by the source's call; . = not tested or not shown.
SMILES,MsrA inh,proCasp7 act,proCasp3 act,MsrA act,PC3 D3A act,PC7 dual conf
CCN(Cc1ccccc1)c1ccc(/C=N/NC(=S)NC(C)C)cc1,2,30*,23*,-5,0,2
COc1ccc(NC(=O)c2sc3nc(C)cc(C)c3c2N)cc1,2,-24,-45,-8,.,.
COC(=O)[C@]12C[C@H](CC(=O)N3CCCC3)C(=O)N(Cc3ccccc3)C1=C[C@H](C(C)C)O[C@@H]2C1CC1,0,.,.,.,.,.
O=C(Nc1ccc2c(c1)OCCO2)c1coc2ccccc2c1=O,1,36*,8,-3,8,0
CC(=O)Nc1ccc(C2=NN(c3ccccc3)C(c3cccs3)C2)cc1 (stereo not given),3,126*,157*,-8,-31,-35
Cc1ccc(Cn2c(=O)c3cccnc3n(CC(=O)Nc3cccc(C(F)(F)F)c3)c2=O)cc1,0,42*,1,-6,-1,-1
C=CCOc1ccc(C2C(C#N)=C(N)N(Nc3ccccc3)C3=C2C(=O)CC(C)(C)C3)cc1OC (stereo not given),3,35*,19,1,-4,-6
CC(=NNc1cc(C)c2cc(C)ccc2n1)c1ccccn1,2,.,.,.,.,.
COC(=O)C1=C(C)N(Cc2ccccc2C(F)(F)F)C(=NCc2ccccc2)NC1c1cccc(F)c1 (stereo not given),-1,.,.,.,.,.
COC(=O)[C@]12C[C@H](CC(=O)NCc3ccccc3)C(=O)N(Cc3ccccc3)C1=C[C@H](C1CCCC1)O[C@@H]2C,0,.,.,.,.,.
CCCS(=O)(=O)c1c(S(=O)(=O)CCC)c2cc(-c3ccncc3)ccn2c1C(=O)OC,1,34*,29*,-3,-29,-35
OC1OC2COC(c3ccccc3)OC2C(O)C1O (stereo not given),0,.,.,.,.,.
COC(=O)C1=C(C)NC(C)=C(C(=O)OC)C1c1ccc(OC(=O)c2oc3ccccc3c2C)c(OC)c1,-1,81*,35*,-4,4,5
C=CCCC1CN(Cc2ccc(OC)cc2)S(=O)(=O)c2c(cccc2N2CCCC2)O1 (stereo not given),1,.,.,.,.,.
COc1ccccc1C(=O)N1CCC2CCN(C(=O)OC(C)(C)C)C2C1 (stereo not given),1,.,.,.,.,.
CCCCc1c(-c2ccccc2OC)ncn1Cc1cc(F)ccc1F,0,.,.,.,.,.
Cc1ccc2nc(-c3ccc(NS(=O)(=O)c4ccccc4)cc3)sc2c1,2,52*,23*,-3,4,3
COCCN1Cc2cc(C(=O)OC)c3c(c2C1=O)c1cc(F)ccc1n3S(=O)(=O)c1ccc(C)cc1,1,.,.,.,.,.
CNC(=O)c1ccccc1C1(O)c2ccccc2CCc2ccccc21,0,.,.,.,.,.
Cc1cc(-c2nc3cccnc3s2)ccc1NS(=O)(=O)c1cccs1,4,26*,17,-6,-28,-34
CCOC(=O)c1sc(NC(=O)C(C)C)c(C#N)c1C,1,-31,-5,-5,.,.
O=c1[nH]c(N/N=C/c2ccc(O)cc2)nc2ccccc12,3,34*,27*,-4,-2,-1
O=c1cc(-c2ccc(O)cc2)oc2ccc3ccccc3c12,3,29*,22*,-5,4,2
O=C(C1=NN(c2ccccc2)C2C(=O)N(c3ccccc3)C(=O)C12)c1ccccc1 (stereo not given),1,41*,26*,-3,40*,27*
O=C(/C=C/c1ccccc1)Nc1ccc2c(c1)OCCO2,-1,7,-1,-1,.,.
O=C(C1=NN(c2ccccc2)C2C(=O)N(c3ccccc3Cl)C(=O)C12)c1ccccc1 (stereo not given),0,48*,30*,-3,45*,34*
COc1ccc(-n2c(N)c(C(=O)NCc3ccco3)c3nc4ccccc4nc32)cc1,0,44*,-5,0,-30,-37
